Bioassay records from PubChem.
PGC1a acetyl up – raises PGC1a acetylation signal in U2OS cells; AID 651723; hit rate 0.21% among 350,000; U2OS PGC1a acetylation AlphaScreen, overnight; activation, % at 15.6 µM;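 active = every replicate reaching activation of at least 50%, whatever the mean replicate activation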;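 note: hits raise the AlphaScreen acetylation signal above neutral controls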
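detection = AlphaScreen lysate read | assay system = U2OS cells expressing flag-PGC1a plus GCN5 | input = 7000 cells/well | dosing = one concentration | times = compound overnight at 37 °C, each detection step 1 h RT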
Numbers without * were called inactive. Not all results are given here.

Screening O=c1c2cn(Cc3ccc(F)cc3)c3ccc(F)cc3c-2nn1Cc1ccc(F)cc1 returned PGC1a acetyl up -45.5.
Screening CCOC(=O)c1cn(-c2ccccc2)nc1-c1cccnc1 returned PGC1a acetyl up 77.4*.
For C/C=C/c1ccc2c(c1)O[C@@H](CN(C)C(=O)NC(C)C)[C@H](C)CN([C@H](C)CO)S2(=O)=O the results were PGC1a acetyl up -44.4.
Screening C[C@H]1CN([C@@H](C)CO)C(=O)c2cc(-c3cccc(C(=O)N(C)C)c3)cnc2O[C@@H]1CN(C)S(=O)(=O)c1ccc(F)cc1 returned PGC1a acetyl up -21.4.
`N#C/C(=C(/O)c1ccco1)c1nc2ccccc2[nH]1` gave PGC1a acetyl up 60.8*.
For N#CC1=C(N)Oc2c(ccc3ccccc23)C1c1ccsc1 (stereo unspecified) the results were PGC1a acetyl up 56.7*.
CCOC(=O)CC(S(=O)(=O)c1ccccc1)S(=O)(=O)c1ccccc1 was read as PGC1a acetyl up 96.0*.
CCCCC(=O)NCCc1cc2c(OC)ccc(OC)c2[nH]c1=O was read as PGC1a acetyl up -44.4.
For COc1ccccc1-c1ccc(C2[C@@H]3CN(Cc4cccc(F)c4)C[C@H]2N3)cc1 (stereo partly specified) the results were PGC1a acetyl up 71.9*.
`CC1CC(C)(C)CC(=O)C1C(=O)c1ccccc1` (stereo unspecified) gave PGC1a acetyl up -48.7.
Screening O=C(Cc1cccc(NC(=O)C2CCN(C(=O)c3ccccc3)CC2)c1)Nc1cccc(C(=O)N2CCCCC2)c1 returned PGC1a acetyl up -41.5.
Screening OC(c1ccccc1)(C1CCCCC1)C(CN1CCOCC1)c1ccccc1 (stereo unspecified) returned PGC1a acetyl up 56.8*.
Screening O=C(COn1nnc2ccc(Cl)cc21)NC12CC3CC(CC(C3)C1)C2 returned PGC1a acetyl up -84.7.
For CCC(=O)Nc1ccnc(-c2cccnc2)n1 the results were PGC1a acetyl up -41.5.
Screening COCC#Cc1ccc2c(c1)O[C@H](CN(C)C(=O)CN(C)C)[C@@H](C)CN([C@@H](C)CO)S2(=O)=O returned PGC1a acetyl up -57.6.
Screening CN1CCN(C/C(=C2/N=C(c3ccccc3)OC2=O)N(C)C)CC1 returned PGC1a acetyl up -50.8.
Screening COc1ccc(N=C2SCC(c3ccc(C)cc3)=NN2CCO)cc1 returned PGC1a acetyl up -78.3.
Screening COc1cc(Cl)c(S(=O)(=O)N2CC(C)OC(C)C2)cc1Cl (stereo unspecified) returned PGC1a acetyl up 88.6*.
`CC(C)(C)c1ccc(O)c(O)c1` gave PGC1a acetyl up -47.2.
COC(=O)c1c(C)oc(C)c1S(=O)(=O)Nc1ccccc1 was read as PGC1a acetyl up -50.1.
For Cc1ccc2nsnc2c1NC(=O)c1ccc([N+](=O)[O-])o1 the results were PGC1a acetyl up -44.0.
`CC(C)(C)OC(=O)NC(Cc1ccccc1)C(=O)NCCCC(=O)O` (stereo unspecified) gave PGC1a acetyl up -42.7.
Screening CC/C(=C(\c1ccccc1)c1ccc(OCCN(C)C)cc1)c1ccccc1 returned PGC1a acetyl up 124.4*.
COc1cc(OC)c2c(-c3cccc(-c4cccc(C)c4)c3)cc(=O)oc2c1 was read as PGC1a acetyl up 59.8*.
`Cc1ccc(NC(=O)c2ccc([N+](=O)[O-])o2)cc1C` gave PGC1a acetyl up 90.2*.
For CC[C@H](C)[C@@H]1NC(=O)[C@@H](CC(C)C)NC(=O)[C@H](C(C)C)NC(=O)[C@H]2CSSC[C@H](NC1=O)C(=O)N2 the results were PGC1a acetyl up -72.2.
`CC(C)(C)c1ccc(-n2nc(C#N)c(Cl)cc2=O)cc1` gave PGC1a acetyl up -82.0.
CC(NC1c2ccccc2-c2ccccc21)c1ccccc1 (stereo unspecified) was read as PGC1a acetyl up -40.1.
`Cc1ccc(NC2=C/C(=N\S(=O)(=O)c3cccs3)c3ccccc3C2=O)c(C)c1` gave PGC1a acetyl up -92.9.
For CCOc1cc(C)c(S(=O)(=O)N2CCCC2)cc1C the results were PGC1a acetyl up 61.4*.
O=C1C=CCCN1C(=O)/C=C/c1cccc(Br)c1 was read as PGC1a acetyl up -46.4.
Screening O=C(Nc1nc(C2C3CC4CC(C3)CC2C4)cs1)c1cc2cc([N+](=O)[O-])ccc2oc1=O (stereo unspecified) returned PGC1a acetyl up 52.5*.
Screening COC(=O)C1=C(N)OC2=C(C(=O)CC(C)(C)C2)C1c1cccs1 (stereo unspecified) returned PGC1a acetyl up 56.9*.
Screening O=c1oc(-c2ccccc2)nc2sc3c(c12)CCC3 returned PGC1a acetyl up -42.4.
`COc1cccc(-n2c(-c3cccc(S(=O)(=O)N(C)C)c3)n[nH]c2=S)c1` gave PGC1a acetyl up -55.7.
CCOC(=O)C1=CC[C@@H](c2ccc(OC)cc2)N(S(=O)(=O)c2ccc(C)cc2)[C@H]1CC was read as PGC1a acetyl up 90.3*.
`CCCNC(=O)c1nnsc1S(=O)(=O)c1ccc(Cl)cc1` gave PGC1a acetyl up 82.4*.
`C[C@@H]1CN([C@H](C)CO)C(=O)CCCn2cc(nn2)CO[C@@H]1CN(C)C(=O)Nc1cccc2ccccc12` gave PGC1a acetyl up -50.5.
Screening OC[C@@H]1CN(Cc2ccccc2)C[C@H](n2cnc3c(NCc4ccc(F)cc4)ncnc32)O1 returned PGC1a acetyl up -43.8.
`COc1ccc(CCNC(=O)COc2ccc(S(=O)(=O)N3CCCC3)cc2)cc1` gave PGC1a acetyl up -47.6.
For CO[C@H]1CN(C)C(=O)c2cc(NS(C)(=O)=O)ccc2OC[C@H](C)N(C(=O)NC(C)C)C[C@@H]1C the results were PGC1a acetyl up -48.5.
Screening COc1cc(CC(=O)OC2CCOC2=O)cc(OC)c1OC (stereo unspecified) returned PGC1a acetyl up 57.3*.
Screening C[C@H](CO)N1C[C@H](C)[C@H](CN(C)S(=O)(=O)c2ccc(F)cc2)Oc2ccc(NS(=O)(=O)c3cn(C)cn3)cc2C1=O returned PGC1a acetyl up -51.2.
For O=C(CNC(=O)C1CCCCC1)OCC(=O)c1ccc(Cl)s1 the results were PGC1a acetyl up -45.2.
For C[n+]1cccc(CNC(=O)/C=N/O)c1 the results were PGC1a acetyl up -51.4.
Screening O=C(CCN1C(=O)/C(=C/c2ccccc2)SC1=S)NCCCN1CCOCC1 returned PGC1a acetyl up -56.4.
For CSc1nn(-c2ccc(C(=O)OC(C(=O)NC(N)=O)C(C)C)cc2)c(=S)s1 (stereo unspecified) the results were PGC1a acetyl up -44.9.
`CO[C@H]1CN(C)C(=O)c2cc(NS(C)(=O)=O)ccc2OC[C@@H](C)N(C(=O)CC2CC2)C[C@H]1C` gave PGC1a acetyl up -46.5.
COc1cc(/C=C2\CC(C(C)(C)C)C/C(=C\c3cc(OC)c(OC)c(OC)c3)C2=O)cc(OC)c1OC (stereo unspecified) was read as PGC1a acetyl up -53.2.
`O=C(CCNNC(=O)c1ccncc1)NCc1ccccc1` gave PGC1a acetyl up -51.4.
`Cc1cccc2cc(CN(Cc3ccc(F)cc3)Cc3nnnn3C3CCCC3)c(=O)[nH]c12` gave PGC1a acetyl up -52.8.
`O=C(C[C@@H]1C[C@@H]2c3cc(NC(=O)C4CCC4)ccc3O[C@@H]2[C@@H](CO)O1)NCc1ccc(-c2ccccc2)cc1` gave PGC1a acetyl up -79.9.
For CCOC(=O)C1(N(CC)CC)Sc2cc(C)ccc2NC1=O (stereo unspecified) the results were PGC1a acetyl up 83.9*.
